Here are results for two compounds from article PMC7723353 (Revista do Instituto de Medicina Tropical de São Paulo, 2020).

The nature of series [1]: Cytotoxicity by MTT assay in Vero cells. The class given is cell-based. The following applies: African green monkey, Vero cells (African green monkey kidney). In a few lines:
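Vero cells at 2.7 × 10^5 cells/mL in MEM with 5% FBS, held 24 h at 37 °C, 5% CO2. Medium replaced by two-fold serial dilutions of test compound from DMSO stocks, or DMSO; medium-only cell controls. Incubation 4 days at 37 °C, then MTT (5 mg/mL solution) for 4 h. Formazan dissolved in DMSO, absorbance read at 540 nm. CC50 from % viability by regression.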

Series [2] has as its system Zika virus (clinical isolate, IMT17). In words: Anti-ZIKV viral plaque reduction assay in Vero cells. The following applies: for EC50: 96 h, read-out: Anti-ZIKV activity EC50; for Selectivity index (SI): ratio between cytotoxicity and antiviral activity (CC50/EC50), Vero cells. The class given is cell-based. The essentials:
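ZIKV clinical isolate IMT17 on Vero cells (1.5 × 10^5 cells/well, grown 24 h). Infection at 100 PFU/well for 1 h at 37 °C, 5% CO2, then PBS (pH 7.0) wash. Test compound at several concentrations in 2X MEM, 2% FBS, 50% high-viscosity CMC overlay. Ribavirin positive control; medium and DMSO controls. After 4 days, crystal violet stain; plaque counts give % inhibition, EC50 by non-linear regression; SI = CC50/EC50.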
For orientation: In a plaque reduction assay, fewer plaques than in the control indicate reduced infectivity or spread.

For orientation: CC50 means the concentration that lowers cell viability or growth by half. Broadly, the EC90 is the point of the concentration-response curve where the effect stands at 90%. One may read the EC50 as the midpoint of the concentration-response curve. Take `CC(C)c1cc2c(cc1O)[C@@]1(C)CCC[C@@](C)(C=O)[C@@H]1CC2` [Compound 8, 18-oxoferruginol]: the CC50 at 4 days in series [1] is 35.1 ± 5.2 µM. For the same compound, in series [2] (Zika virus, Vero), the EC90 stood at 20.8 ± 3.75 µM and the EC50 stood at 2.6 ± 0.07 µM. For the same compound, the “Selectivity index (SI)” value in series [2] is reported as 13.51.

Take `NC(=O)c1ncn([C@@H]2O[C@H](CO)[C@@H](O)[C@H]2O)n1` [Ribavirin, reference compound]: half-maximal cytotoxicity in series [1] (CC50 at 4 days) was put at 2590 µM. The half-maximal effective concentration (EC50) in series [2] (Zika virus, Vero) was determined as 98.5 ± 6.46 µM. For the same compound, the “Selectivity index (SI)” value in series [2] was 26.25.
